From ChEMBL document CHEMBL1165861, “Synthesis and biological evaluation of some pyrazolylpyrazolines as anti-inflammatory-antimicrobial agents” (2010)
In brackets after ≈: the same amount, converted by molar mass.

Tests used:
[1] = test system: Bacillus subtilis; assay: Antimicrobial activity against Bacillus subtilis MTCC 121 at 4 mg/ml after 24 hrs by agar diffusion method; format: functional; details: MTCC 121, 24 h, read-out: DIZ
Method in brief: (§1)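 Agar well diffusion: seeded agar plates swabbed with inoculum and left 15 min for adsorption, then 8 mm wells bored and loaded. Incubation 37 °C for 24 h. Inhibition zone diameter measured in mm with a zone reader. DMSO medium served as negative control and ciprofloxacin as positive control. Triplicates.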

[2] = test system: Escherichia coli; assay: Antimicrobial activity against Escherichia coli MTCC 51 after 24 hrs by broth microdilution assay; format: functional; details: MTCC 51, 24 h
Method in brief: (§2)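 MIC was determined by microplate dilution (microdilution) in Müller–Hinton broth, with ciprofloxacin as the reference drug.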

[3] = test system: Staphylococcus aureus; assay: Antimicrobial activity against Staphylococcus aureus MTCC 3160 after 24 hrs by broth microdilution assay; format: functional; details: MTCC 3160, 24 h; method in brief: as §2
[4] = test system: Bacillus subtilis; assay: Antimicrobial activity against Bacillus subtilis MTCC 121 after 24 hrs by broth microdilution assay; format: functional; details: MTCC 121, 24 h; method in brief: as §2
[5] = test system: Rattus norvegicus; assay: Antiinflammatory activity in Wistar albino rat assessed as inhibition of carrageenan-induced paw edema at 50 mg/kg, po administered 30 mins before carrageenan challenge measured after 120 mins relative to control; format: functional
Method in brief: (§3)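 Male Wistar albino rats (200–250 g) in groups of six, food withdrawn 12 h before and during the test. Compounds were dosed orally at 50 mg/kg; controls received tween 80 (95:5). After 30 min, 0.1 mL of 1% w/v carrageenan in saline was injected subplantar into the left hind paw. Plethysmometer volumes were taken initially and at 30–120 min. AI% is relative to control, mean ± SEM, ANOVA.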

[6] = test system: Rattus norvegicus; assay: Antiinflammatory activity in Wistar albino rat assessed as inhibition of carrageenan-induced paw edema at 50 mg/kg, po administered 30 mins before carrageenan challenge measured after 90 mins relative to control; format: functional; method in brief: as §3
[7] = test system: Staphylococcus aureus; assay: Antimicrobial activity against Staphylococcus aureus MTCC 3160 at 4 mg/ml after 24 hrs by agar diffusion method; format: functional; details: MTCC 3160, 24 h, read-out: DIZ; method in brief: as §1
[8] = test system: Rattus norvegicus; assay: Antiinflammatory activity in Wistar albino rat assessed as inhibition of carrageenan-induced paw edema at 50 mg/kg, po administered 30 mins before carrageenan challenge measured after 60 mins relative to control; format: functional; method in brief: as §3
[9] = test system: Pseudomonas aeruginosa; assay: Antimicrobial activity against Pseudomonas aeruginosa MTCC 741 after 24 hrs by broth microdilution assay; format: functional; details: MTCC 741, 24 h; method in brief: as §2
[10] = test system: Pseudomonas aeruginosa; assay: Antimicrobial activity against Pseudomonas aeruginosa MTCC 741 at 4 mg/ml after 24 hrs by agar diffusion method; format: functional; details: MTCC 741, 24 h, read-out: DIZ; method in brief: as §1
[11] = test system: Rattus norvegicus; assay: Antiinflammatory activity in Wistar albino rat assessed as inhibition of carrageenan-induced paw edema at 50 mg/kg, po administered 30 mins before carrageenan challenge measured after 30 mins relative to control; format: functional; method in brief: as §3
[12] = test system: Escherichia coli; assay: Antimicrobial activity against Escherichia coli MTCC 51 at 4 mg/ml after 24 hrs by agar diffusion method; format: functional; details: MTCC 51, 24 h, read-out: DIZ; method in brief: as §1
[13] = species: Rattus norvegicus; assay: animal or person; details: Wistar albino, po, read-out: INH
[14] = species: Rattus norvegicus; assay: animal or person; details: Wistar albino, po, read-out: INH; remark: listed apart in the source
[15] = species: Rattus norvegicus; assay: animal or person; details: Wistar albino, po, read-out: INH; remark: listed apart in the source
[16] = species: Rattus norvegicus; assay: animal or person; details: Wistar albino, po, read-out: INH; remark: listed apart in the source

Compound	MIC [2]	MIC [3]	MIC [4]	MIC [9]	zone of inhibition at 4000 µg/mL [1]	inhibition in vivo at 50 mg/kg [5]	inhibition in vivo at 50 mg/kg [6]	zone of inhibition at 4000 µg/mL [7]	inhibition in vivo at 50 mg/kg [8]	zone of inhibition at 4000 µg/mL [10]	inhibition in vivo at 50 mg/kg [11]	zone of inhibition at 4000 µg/mL [12]	inhibition in vivo at 4 mg/kg [13]	inhibition in vivo at 4 mg/kg [14]	inhibition in vivo at 4 mg/kg [15]	inhibition in vivo at 4 mg/kg [16]
CS(=O)(=O)Nc1ccc([N+](=O)[O-])cc1Oc1ccccc1 [NIMESULIDE]	–	–	–	–	–	–	–	–	–	–	–	–	45%	36%	43%	37%
O=C(O)c1cn(C2CC2)c2cc(N3CCNCC3)c(F)cc2c1=O [CIPROFLOXACIN]	–	2 mg/L (≈ 6.04 µM)	2 mg/L (≈ 6.04 µM)	4 mg/L (≈ 12.1 µM)	29.2 mm	–	–	32.6 mm	–	28 mm	–	28.6 mm	–	–	–	–
Cc1ccc(-c2nn(-c3ccccc3)cc2C2CC(c3ccc(F)cc3)=NN2c2ccc(S(N)(=O)=O)cc2)cc1 (stereo not drawn)	64 mg/L (≈ 116 µM)	32 mg/L (≈ 58 µM)	32 mg/L (≈ 58 µM)	64 mg/L (≈ 116 µM)	16.3 mm	32%	34%	16.7 mm	43%	11 mm	30%	11.7 mm	–	–	–	–
Cc1ccc(-c2nn(-c3ccccc3)cc2C2CC(c3ccccc3)=NN2c2ccc(S(N)(=O)=O)cc2)cc1 (stereo not drawn)	64 mg/L (≈ 120 µM)	32 mg/L (≈ 60 µM)	64 mg/L (≈ 120 µM)	128 mg/L (≈ 240 µM)	11 mm	16%	22%	16 mm	14%	9.33 mm	18%	11.7 mm	–	–	–	–
NS(=O)(=O)c1ccc(N2N=C(c3ccc(F)cc3)CC2c2cn(-c3ccccc3)nc2-c2ccc(Br)cc2)cc1 (stereo not drawn)	128 mg/L (≈ 208 µM)	64 mg/L (≈ 104 µM)	64 mg/L (≈ 104 µM)	128 mg/L (≈ 208 µM)	11 mm	15%	17%	10 mm	26%	9.33 mm	13%	9.33 mm	–	–	–	–
NS(=O)(=O)c1ccc(N2N=C(c3ccc(Br)cc3)CC2c2cn(-c3ccccc3)nc2-c2ccccc2)cc1 (stereo not drawn)	64 mg/L (≈ 107 µM)	32 mg/L (≈ 53.5 µM)	64 mg/L (≈ 107 µM)	128 mg/L (≈ 214 µM)	11.3 mm	23%	22%	17 mm	23%	9.66 mm	7%	11.7 mm	–	–	–	–

The next lines start with results.

MIC [2]	MIC [3]	MIC [4]	MIC [9]	Compound	zone of inhibition at 4000 µg/mL [1]	inhibition in vivo at 50 mg/kg [5]	inhibition in vivo at 50 mg/kg [6]	zone of inhibition at 4000 µg/mL [7]	inhibition in vivo at 50 mg/kg [8]	zone of inhibition at 4000 µg/mL [10]	inhibition in vivo at 50 mg/kg [11]	zone of inhibition at 4000 µg/mL [12]	inhibition in vivo at 4 mg/kg [13]	inhibition in vivo at 4 mg/kg [14]	inhibition in vivo at 4 mg/kg [15]	inhibition in vivo at 4 mg/kg [16]
32 mg/L (≈ 53.5 µM)	8 mg/L (≈ 13.4 µM)	8 mg/L (≈ 13.4 µM)	32 mg/L (≈ 53.5 µM)	NS(=O)(=O)c1ccc(N2N=C(c3ccccc3)CC2c2cn(-c3ccccc3)nc2-c2ccc(Br)cc2)cc1 (stereo not drawn)	23.7 mm	32%	38%	24 mm	26%	17.3 mm	16%	17.3 mm	–	–	–	–
64 mg/L (≈ 120 µM)	32 mg/L (≈ 60 µM)	32 mg/L (≈ 60 µM)	64 mg/L (≈ 120 µM)	Cc1ccc(C2=NN(c3ccc(S(N)(=O)=O)cc3)C(c3cn(-c4ccccc4)nc3-c3ccccc3)C2)cc1 (stereo not drawn)	17 mm	26%	27%	16.3 mm	17%	11.7 mm	5%	11.7 mm	–	–	–	–
64 mg/L (≈ 123 µM)	32 mg/L (≈ 61.6 µM)	32 mg/L (≈ 61.6 µM)	64 mg/L (≈ 123 µM)	NS(=O)(=O)c1ccc(N2N=C(c3ccccc3)CC2c2cn(-c3ccccc3)nc2-c2ccccc2)cc1 (stereo not drawn)	18.7 mm	1%	10%	17.7 mm	4%	10.7 mm	5%	11.7 mm	–	–	–	–
64 mg/L (≈ 117 µM)	32 mg/L (≈ 58.4 µM)	64 mg/L (≈ 117 µM)	128 mg/L (≈ 234 µM)	Cc1ccc(C2=NN(c3ccc(S(N)(=O)=O)cc3)C(c3cn(-c4ccccc4)nc3-c3ccc(C)cc3)C2)cc1 (stereo not drawn)	10.7 mm	9%	16%	16.7 mm	19%	9.33 mm	18%	10.7 mm	–	–	–	–
32 mg/L (≈ 57.6 µM)	16 mg/L (≈ 28.8 µM)	16 mg/L (≈ 28.8 µM)	32 mg/L (≈ 57.6 µM)	NS(=O)(=O)c1ccc(N2N=C(c3ccc(F)cc3)CC2c2cn(-c3ccccc3)nc2-c2ccc(F)cc2)cc1 (stereo not drawn)	10.7 mm	9%	16%	21 mm	8%	19.3 mm	18%	10.7 mm	–	–	–	–
32 mg/L (≈ 59.5 µM)	16 mg/L (≈ 29.8 µM)	16 mg/L (≈ 29.8 µM)	32 mg/L (≈ 59.5 µM)	NS(=O)(=O)c1ccc(N2N=C(c3ccccc3)CC2c2cn(-c3ccccc3)nc2-c2ccc(F)cc2)cc1 (stereo not drawn)	11.7 mm	23%	22%	23.3 mm	14%	17.3 mm	18%	17.3 mm	–	–	–	–
16 mg/L (≈ 29.8 µM)	8 mg/L (≈ 14.9 µM)	8 mg/L (≈ 14.9 µM)	32 mg/L (≈ 59.5 µM)	NS(=O)(=O)c1ccc(N2N=C(c3ccc(F)cc3)CC2c2cn(-c3ccccc3)nc2-c2ccccc2)cc1 (stereo not drawn)	23.3 mm	15%	23%	23.7 mm	25%	17.7 mm	22%	21.7 mm	–	–	–	–
